According to ChEMBL document CHEMBL3994569, “Synthesis, anti-varicella-zoster virus and anti-cytomegalovirus activity of quinazoline-2,4-diones containing isoxazolidine and phosphonate substructures” (Eur J Med Chem, 2017):

Assays:
HEL [1] = experiment: Cytotoxicity against HEL cells infected with Varicella-Zoster virus assessed as growth inhibition; format: cell-based; conditions: human, hel
Human alphaherpesvirus 3 [2] = experiment: Antiviral activity against thymidine kinase deficient Varicella-Zoster virus 07-1 infected in HEL cells assessed as reduction in virus plaque formation; format: functional, cell-based
Method in brief: (§1)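 Confluent HEL fibroblast cultures were infected with VZV at an input of 100 PFU and incubated with varying compound concentrations. Plaques were counted once plaque formation was complete in untreated infected controls.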

Human alphaherpesvirus 3 [3] = experiment: Antiviral activity against thymidine kinase expressing Varicella-Zoster virus OKA infected in HEL cells assessed as reduction in virus plaque formation; format: functional, cell-based, strain Oka vaccine; method in brief: as §1
[4] = Cytotoxicity against HEL cells infected with Varicella-Zoster virus assessed as alteration in cell morphology by microscopic method; format: cell-based; conditions: human, HEL cells infected with Varicella-Zoster virus
Method in brief: (§2)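 In the HEL cultures used for the antiviral assays, cell morphology was examined microscopically across varying compound concentrations. MCC is the minimum concentration causing a microscopically detectable alteration of cell morphology.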

L1210 = experiment: Anti-proliferative activity against mouse L1210 cells measured after 48 hrs by coulter counter method; format: ADME, cell-based
Method in brief: (§3)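 Cells at 300,000–500,000 cells/mL, combined 1:1 by volume with compound dilutions, incubated at 37 °C: L1210 for two days, CEM for three days, HeLa for four days. Cells counted by Coulter counter.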

Cytomegalovirus [5] = experiment: Antiviral activity against Cytomegalovirus Davis infected in HEL cells assessed as reduction in virus plaque formation; format: functional, cell-based
Method in brief: (§4)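 Confluent HEL fibroblast cultures infected with 100 PFU of HCMV and kept with varying compound concentrations. Plaques scored once plaque formation was complete in untreated infected controls.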

Cytomegalovirus [6] = experiment: Antiviral activity against Cytomegalovirus AD169 infected in HEL cells assessed as reduction in virus plaque formation; format: functional, cell-based; method in brief: as §4
HeLa = experiment: Anti-proliferative activity against human HeLa cells measured after 4 days by coulter counter method; format: ADME, cell-based; method in brief: as §3
[7] = Cytotoxicity against HEL cells infected with Cytomegalovirus assessed as alteration in cell morphology by microscopic method; format: cell-based; conditions: human, HEL cells infected with Cytomegalovirus; method in brief: as §2
CCRF-CEM = experiment: Anti-proliferative activity against human CEM cells measured after 72 hrs by coulter counter method; format: ADME, cell-based; method in brief: as §3
HEL [8] = experiment: Cytotoxicity against HEL cells infected with Cytomegalovirus assessed as growth inhibition; format: cell-based; conditions: human
HMEC-1 = experiment: Anti-proliferative activity against HMEC1 cells by coulter counter method; format: ADME, cell-based, Homo sapiens; conditions: Homo sapiens, HMEC-1
Method in brief: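 HMEC-1 cells at 300,000–500,000 cells/mL, mixed 1:1 by volume with serial dilutions of test compound, incubated at 37 °C. Cell number counted by Coulter counter.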

[9] = Cytotoxicity against virus infected HEL cells assessed as alteration in cell morphology by microscopic method; format: cell-based; conditions: human; method in brief: as §2
[10] = Human alphaherpesvirus 3, 07-1, HEL
[11] = Human alphaherpesvirus 3, strain Oka vaccine, HEL
[12] = Human betaherpesvirus 5, Davis, HEL
[13] = Human betaherpesvirus 5, AD169, HEL

Compound	CC50 (HEL [1])	EC50 (Human alphaherpesvirus 3 [2]; [10])	EC50 (Human alphaherpesvirus 3 [3]; [11])	MCC [4]	IC50 (L1210; Mus musculus, L1210, 48 h)	EC50 (Cytomegalovirus [5]; [12])	EC50 (Cytomegalovirus [6]; [13])	IC50 (HeLa; Homo sapiens, HeLa, 96 h)	MCC [7]	IC50 (CCRF-CEM; ccrf-cem)	EC50 (Human alphaherpesvirus 3 [2])	EC50 (Human alphaherpesvirus 3 [3])	CC50 (HEL [8])	IC50 (L1210; l1210)	EC50 (Cytomegalovirus [5])	EC50 (Cytomegalovirus [6])	IC50 (HeLa; hela)	IC50 (CCRF-CEM; Homo sapiens, CCRF-CEM, 72 h)	IC50 (HMEC-1)	MCC [9]
CCOP(=O)(OCC)C1CC(Cn2c(=O)n(C(=O)c3cccc(F)c3)c(=O)c3ccccc32)ON1C (mixture of isomers)	30 µM	21.4 µM	7.8 µM	> 100 µM	> 250 µM	> 100 µM	> 100 µM	> 250 µM	100 µM											
CCOP(=O)(OCC)C1CC(Cn2c(=O)n(Cc3ccccc3)c(=O)c3ccccc32)ON1Cc1ccccc1 (mixture of isomers; trans)										15 µM	> 20 µM	> 20 µM	41.7 µM	17 µM	13.1 µM	≥ 14.5 µM	73 µM			
CCOP(=O)(OCC)[C@@H]1C[C@@H](Cn2c(=O)n(Cc3cccc(F)c3)c(=O)c3ccccc32)ON1C (relative stereo)		> 100 µM	55.7 µM	> 100 µM	132 µM	63.1 µM	76.5 µM	88 µM	> 100 µM									100 µM	152 µM	
CCOP(=O)(OCC)[C@H]1C[C@@H](Cn2c(=O)n(C(=O)c3ccc(F)cc3)c(=O)c3ccccc32)ON1C (relative stereo)		24.5 µM	26.2 µM	> 100 µM		> 20 µM	> 20 µM	> 250 µM	100 µM									> 250 µM	> 250 µM	
CCOP(=O)(OCC)[C@@H]1C[C@@H](Cn2c(=O)n(Cc3ccccc3F)c(=O)c3ccccc32)ON1Cc1ccccc1 (relative stereo)		> 20 µM	4 µM	20 µM	68 µM	> 4 µM	> 20 µM	79 µM	20 µM									98 µM	145 µM	
CCOP(=O)(OCC)[C@@H]1C[C@@H](Cn2c(=O)n(C(=O)c3cccc(F)c3)c(=O)c3ccccc32)ON1C (relative stereo)	16.5 µM	15 µM	16.7 µM	> 100 µM	228 µM	> 20 µM	> 20 µM		100 µM									> 250 µM	> 250 µM	
CCOP(=O)(OCC)C1CC(Cn2c(=O)n(C(=O)c3ccccc3F)c(=O)c3ccccc32)ON1C (mixture of isomers)		25.6 µM	29 µM	> 100 µM	> 250 µM	63.1 µM	> 100 µM	> 250 µM	100 µM										> 250 µM	
CCOP(=O)(OCC)[C@@H]1C[C@@H](Cn2c(=O)n(C(=O)c3cccc(F)c3)c(=O)c3ccccc32)ON1Cc1ccccc1 (relative stereo)	9.8 µM	8.5 µM	8.7 µM	100 µM	170 µM	> 20 µM	> 20 µM	> 250 µM	20 µM									224 µM	> 250 µM	
CCOP(=O)(OCC)[C@@H]1C[C@@H](Cn2c(=O)n(Cc3ccc(F)cc3)c(=O)c3ccccc32)ON1C (relative stereo)		> 20 µM	66.9 µM	10 µM	126 µM	100 µM	> 100 µM	82 µM	100 µM									93 µM	158 µM	
NC(=O)c1ncn([C@@H]2O[C@H](CO)[C@@H](O)[C@H]2O)n1 [RIBAVIRIN]																				≥ 250 µM
CCOP(=O)(OCC)[C@@H]1C[C@@H](Cn2c(=O)n(Cc3ccccc3)c(=O)c3ccccc32)ON1C (relative stereo)		> 20 µM	> 20 µM	100 µM	141 µM	> 100 µM	> 100 µM	119 µM	100 µM									124 µM	235 µM	
CCOP(=O)(OCC)[C@@H]1C[C@@H](Cn2c(=O)n(Cc3ccccc3F)c(=O)c3ccccc32)ON1C (relative stereo)		> 20 µM	> 20 µM	100 µM	196 µM	100 µM	> 100 µM	74 µM	20 µM									99 µM	189 µM	
CCOP(=O)(OCC)[C@@H]1C[C@@H](Cn2c(=O)n(C(=O)c3ccc(F)cc3)c(=O)c3ccccc32)ON1Cc1ccccc1 (relative stereo)	12.7 µM	8.3 µM	7.5 µM	100 µM	123 µM	> 20 µM	> 20 µM		20 µM									170 µM	≥ 250 µM	
CCOP(=O)(OCC)C1CC(Cn2c(=O)n(Cc3ccc(F)cc3)c(=O)c3ccccc32)ON1C (mixture of isomers)		25.2 µM	35.5 µM	100 µM	≥ 250 µM	> 20 µM	> 20 µM	158 µM	100 µM									173 µM	≥ 250 µM	
O=c1[nH]cc(F)c(=O)[nH]1 [FLUOROURACIL]					0.33 µM															
CCOP(=O)(OCC)C1CC(Cn2c(=O)n(C(=O)c3ccc(F)cc3)c(=O)c3ccccc32)ON1Cc1ccccc1 (mixture of isomers)	12.3 µM	7.6 µM	7.4 µM	100 µM	105 µM	> 20 µM	> 20 µM	> 250 µM	20 µM									132 µM		
Nc1nc2c(ncn2COCCO)c(=O)[nH]1 [ACYCLOVIR]				> 440 µM																> 250 µM
CCOP(=O)(OCC)[C@@H]1C[C@@H](Cn2c(=O)n(C(=O)c3ccccc3)c(=O)c3ccccc32)ON1Cc1ccccc1 (relative stereo)	28.9 µM	> 20 µM	8.5 µM	100 µM	154 µM	> 20 µM	> 20 µM	> 250 µM	100 µM									≥ 250 µM		
CCOP(=O)(OCC)C1CC(Cn2c(=O)n(Cc3cccc(F)c3)c(=O)c3ccccc32)ON1C (mixture of isomers)	36.8 µM	27.1 µM	7 µM	≥ 100 µM	118 µM	44.7 µM	> 20 µM	86 µM	100 µM									77 µM	149 µM	
CCOP(=O)(OCC)[C@@H]1C[C@@H](Cn2c(=O)n(C(=O)c3ccccc3F)c(=O)c3ccccc32)ON1C (relative stereo)		34.2 µM	36.6 µM	> 100 µM		66.9 µM	> 20 µM		100 µM									> 250 µM		
CCOP(=O)(OCC)C1CC(Cn2c(=O)n(Cc3ccccc3)c(=O)c3ccccc32)ON1C (mixture of isomers)		> 100 µM	> 100 µM	> 100 µM	146 µM	> 100 µM	> 100 µM	95 µM	100 µM									104 µM	222 µM	
CCOP(=O)(OCC)C1CC(Cn2c(=O)n(C(=O)c3ccccc3F)c(=O)c3ccccc32)ON1Cc1ccccc1 (mixture of isomers)	21.4 µM	20 µM	16.7 µM	100 µM	155 µM	> 20 µM	> 20 µM	≥ 250 µM	100 µM									158 µM	> 250 µM	
CCOP(=O)(OCC)[C@H]1C[C@@H](Cn2c(=O)n(C(=O)c3ccccc3)c(=O)c3ccccc32)ON1Cc1ccccc1 (relative stereo)	16.3 µM	10.8 µM	8.5 µM	100 µM	155 µM	> 20 µM	> 20 µM		100 µM										> 250 µM	
CCOP(=O)(OCC)C1CC(Cn2c(=O)n(C(=O)c3cccc(F)c3)c(=O)c3ccccc32)ON1Cc1ccccc1 (mixture of isomers)	19.3 µM	8.5 µM	6 µM	100 µM	185 µM	> 20 µM	> 20 µM		100 µM									166 µM	> 250 µM	
CCOP(=O)(OCC)[C@H]1C[C@@H](Cn2c(=O)n(Cc3ccccc3F)c(=O)c3ccccc32)ON1C (relative stereo)		> 100 µM	58.5 µM	> 100 µM	203 µM	100 µM	> 100 µM	128 µM	100 µM									181 µM	≥ 250 µM	
